Screening results: PubChem BioAssay, several laboratories
Most compounds without a hit are left out; they make up all but 4.2% or so of the library.
UPR CHOP act: activators of apoptotic arm of unfolded protein response (CHOP). hit rate 0.34% among 330,000. CHO-CHOP luciferase reporter, UPR activation, luminescence; percent of tunicamycin response over DMSO baseline. activation, % at 10 µM;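 active = at 10 µM dose, activation of 40% or more, normalized to positive control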
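Dosing – one dose, 10 µM in 0.5% DMSO · System – CHO-CHOP cells, stable luciferase reporter of PERK-eIF2a-CHOP signalling · Input – 500 cells/well · Control set – tunicamycin 10 µg/mL final as positive, DMSO-only wells as negative · Timing – 6 h compound treatment, 37 °C · Measure – % activation vs tunicamycin · Technique – luminescence read with Steady-Glo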
CHOP inhibitor: CHOP inhibition in unfolded protein response; CHO-K1 CHOP-promoter luciferase, tunicamycin-induced, 15-18 h; inhibition, % at 10 µM; hit rate 3.8% among 220,000; AID 2732;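 active = compounds that reduced the stress-induced luciferase reporter signal by more than about 70% of percent inhibition, limit read from the data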
ANO1 block: mouse TMEM16A channel inhibition, primary screen; Q8BHY3; HEK293 TMEM16A/YFP iodide influx fluorescence, ionomycin; normalized B-score (activity score, 25-100; higher = stronger inhibition) at 10 µM; hit rate 1.2% among 310,000; AID 588511;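 active = ratio plate-corrected score three or more library SD toward inhibition, starting fluorescence score within five deviations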;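 also: score derived from kinetic fluorescence span divided by baseline fluorescence per well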
Target sequence (Q8BHY3 whole entry, looked up): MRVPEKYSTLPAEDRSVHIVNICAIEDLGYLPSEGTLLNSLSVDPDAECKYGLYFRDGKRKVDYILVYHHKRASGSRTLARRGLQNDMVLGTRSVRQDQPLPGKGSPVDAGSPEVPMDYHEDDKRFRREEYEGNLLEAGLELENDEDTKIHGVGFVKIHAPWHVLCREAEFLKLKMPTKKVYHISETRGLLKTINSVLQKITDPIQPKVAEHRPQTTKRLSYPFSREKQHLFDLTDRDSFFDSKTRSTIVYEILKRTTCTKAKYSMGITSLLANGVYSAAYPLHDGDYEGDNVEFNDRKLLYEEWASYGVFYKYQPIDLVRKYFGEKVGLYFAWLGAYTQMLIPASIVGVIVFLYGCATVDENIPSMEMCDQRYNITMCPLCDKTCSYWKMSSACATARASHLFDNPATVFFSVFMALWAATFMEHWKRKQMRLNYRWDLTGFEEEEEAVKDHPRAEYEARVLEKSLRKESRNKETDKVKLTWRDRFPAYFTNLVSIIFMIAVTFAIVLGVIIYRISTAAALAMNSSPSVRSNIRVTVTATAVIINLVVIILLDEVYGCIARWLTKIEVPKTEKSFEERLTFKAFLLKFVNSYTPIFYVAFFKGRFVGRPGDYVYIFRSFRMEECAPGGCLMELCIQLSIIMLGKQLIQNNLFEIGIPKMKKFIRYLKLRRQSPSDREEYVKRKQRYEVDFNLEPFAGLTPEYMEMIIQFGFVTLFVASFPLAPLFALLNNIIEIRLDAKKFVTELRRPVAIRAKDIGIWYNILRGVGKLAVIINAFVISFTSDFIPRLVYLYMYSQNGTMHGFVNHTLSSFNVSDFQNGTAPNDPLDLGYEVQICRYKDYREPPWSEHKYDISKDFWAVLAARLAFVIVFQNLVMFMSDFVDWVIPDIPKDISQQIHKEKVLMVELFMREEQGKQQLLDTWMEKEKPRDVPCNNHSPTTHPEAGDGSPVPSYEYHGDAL
Lipid droplet: hepatic lipid droplet formation modulation | AML12 mouse hepatocytes, oleate lipid droplets, BODIPY imaging | hit rate 0.4% among 240,000 | inhibition, % at 6.5 µM;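 active = lipid droplet intensity inhibited by at least 50%, with more than 500 cells counted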
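Material – AML12 mouse liver cells · Also added – oleate loading, 100 µM · Compound dosing – 6.5 µM single-point dosing · Times – overnight treatment with compound plus oleate · Measured by – fluorescence imaging, 20x objective, two fields per well · Read-out – percent inhibition of filter-corrected integrated lipid droplet intensity per well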
XBP1 UPR activ: activators of adaptive arm of unfolded protein response (XBP1) | CHO-XBP1 luciferase reporter, IRE1-XBP1 UPR activation, luminescence; percent of tunicamycin response, DMSO as zero | activation, % at 20 µM | hit rate 0.33% among 330,000 | AID 463104;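 active = versus positive control, 20 µM dose yields 30% or more activation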
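Material: CHO-XBP1 cells stably carrying IRE1-XBP1-driven luciferase reporter | Medium: F12 with 10% serum | Compound dosing: 20 µM single concentration, DMSO 1% | Incubation: Overnight seeding at 37 °C, 6 h compound treatment at 37 °C | Detection: Steady-Glo luminescence read | Read-out basis: % activation of reporter signal versus tunicamycin and DMSO controls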
TMEM16A act: activates or potentiates the mouse TMEM16A chloride channel. B-score at 10 µM. hit rate 0.3% among 340,000. HEK293 TMEM16A/YFP-H148Q/I152L, iodide quench fluorescence; active compounds read low;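 active = fluorescence-ratio B-score plate-corrected deviation score at least 3 library SD below zero, with starting fluorescence score within 5 deviations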;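 also: channel opened by trigger with iodide after compound preincubation; score built on the fluorescence ratio of max minus min over baseline; more negative score means more quench and so TMEM16A activation or potentiation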
Of the large screens only hits and unclear results are named; the others gave an inactive call.

COc1ccc(C2=C(C=O)Cc3ccccc3O2)cc1	none (no result: CHOP inhibitor, Lipid droplet)
Cc1ccc(NC(=O)c2ccc(F)cc2)cc1S(=O)(=O)N1CCCCCC1	none
FC(F)(F)c1cccc(NC(=S)NCc2ccc(Cl)cc2)c1	CHOP inhibitor 94.6
Cc1nc2ccccc2n1CCc1nc2c3ccccc3nc(SCC(=O)NCc3ccco3)n2n1	CHOP inhibitor 72 (no result: Lipid droplet)
Cc1ccc(Cl)cc1NC(=O)Nc1c(C)n(C)n(-c2ccccc2)c1=O	none (no result: CHOP inhibitor)
Cc1cccc(-c2nnc3sc(-c4ccccc4)nn23)c1	CHOP inhibitor 77.0 (no result: Lipid droplet)
CCCC(=O)NC(c1cccs1)c1cc(Cl)c2cccnc2c1O (stereo not given)	CHOP inhibitor 75
Cc1ccn2c(Nc3ccccc3)c(-c3ccccn3)nc2c1	CHOP inhibitor 83.8
CC1CCN(C(=O)c2ccccc2NC(=O)c2cccc(S(=O)(=O)N(C)C)c2)CC1	none (no result: CHOP inhibitor)
CCNC(=O)CN(c1ccc(Oc2ccccc2)cc1)S(=O)(=O)c1ccccc1	none (no result: CHOP inhibitor)
O=C(COC(=O)c1ccc(C(F)(F)F)cc1)Nc1cccc(S(=O)(=O)N2CCCCC2)c1	none (no result: CHOP inhibitor, ANO1 block, Lipid droplet)
CS(=O)(=O)c1ccc(Cl)c(NC(=O)CN2C(=O)C3CCCCC3C2=O)c1 (stereo not given)	none (no result: CHOP inhibitor, Lipid droplet)
COc1ccc(Oc2nc3c(c(=O)n(C)c(=O)n3C)n2Cc2ccccc2)cc1	none
CCCSc1nsc(NC(=O)C(c2ccccc2)c2ccccc2)n1	CHOP inhibitor 93
CCc1ccc(OCCOCC(O)CN2CCN(Cc3ccc(Cl)cc3)CC2)cc1 (stereo not given)	ANO1 block 100
O=C(OC1CO[C@H]2O[C@@H]1[C@H](OC(=O)c1ccccc1)[C@H]2OC(=O)c1ccccc1)c1ccccc1 (stereo not given in full)	none (no result: CHOP inhibitor, Lipid droplet)
CCS(=O)(=O)c1ccc2oc(SCC(=O)NC(C)C3CC4CCC3C4)nc2c1 (stereo not given)	none
COc1ccc(-c2nc(CSCC(=O)NCc3ccco3)c(C)o2)cc1	ANO1 block 100 (no result: Lipid droplet)
CCCC(C)NC(=O)c1cc(S(=O)(=O)N2CCCCCC2)ccc1OC (stereo not given)	none (no result: CHOP inhibitor, ANO1 block, Lipid droplet)
Cc1cc(=O)[nH]c2ccc(S(=O)(=O)NCc3ccccc3)cc12	none (no result: CHOP inhibitor)
CCCC(=O)Nc1ccc2oc(-c3ccc(OC)c(Br)c3)nc2c1	CHOP inhibitor 96 (no result: Lipid droplet)
Cc1[nH]c2ccccc2c(=O)c1CN1CCCCC1	none
CCCNC(=O)NC(=O)COC(=O)c1oc2ccc(OCC)cc2c1C	CHOP inhibitor 72
O=C(Nc1nc(=O)c2ccccc2s1)c1ccc(Cl)cc1	CHOP inhibitor 75
COc1cccc(N=Nc2c(=O)[nH]n3c(=O)cc(C)[nH]c23)c1	TMEM16A act -21
Nc1c(C(=O)NC2CCCC2)c2nc3ccccc3nc2n1N	CHOP inhibitor 74 (no result: Lipid droplet)
COc1cccc(Nc2nc3ccccc3n3nnnc23)c1	CHOP inhibitor 88.5
COc1ccc(CN(C)C(=O)CCN(c2ccccc2)S(=O)(=O)c2ccc(C)cc2)c(OC)c1	ANO1 block 25 (no result: CHOP inhibitor, Lipid droplet)
Cc1ccc2nc(-c3ccc(F)cc3)nc(SCC(=O)NCC3CCCO3)c2c1 (stereo not given)	none (no result: CHOP inhibitor)
Cc1ccc(C(=O)NNC(=O)c2cccc(Br)c2)cc1	none (no result: CHOP inhibitor, Lipid droplet)
O=C(CN(C1CCCCC1)S(=O)(=O)c1ccccc1)N1CCCC1	none
CC(C)C[C@H](NC(=O)OC(C)(C)C)C(=O)N[C@@H](CO)[C@H](O)[C@@H]1C[C@@H]1C(=O)NC1CCCCC1	none (no result: CHOP inhibitor, Lipid droplet)
Nc1c(-c2ccccc2)nc(Cl)nc1-c1ccccc1	none (no result: Lipid droplet)
Cn1nc(CC#N)c2c(=N)n(N)cnc21	none (no result: UPR CHOP act, CHOP inhibitor, ANO1 block, Lipid droplet, XBP1 UPR activ)
Cc1cc(C)nc(NC(=O)Nc2ccc3c(c2)OCO3)c1	CHOP inhibitor 71
CCCS(=O)(=O)N1CCN(C2CCC(C)CC2)CC1 (stereo not given)	none
